Data from ChEMBL document CHEMBL3232916, “1-(4-Methoxyphenyl)-5-(3,4,5-trimethoxyphenyl)-1H-1,2,4-triazole-3-carboxamides: synthesis, molecular modeling, evaluation of their anti-inflammatory activity and ulcerogenicity” (Eur J Med Chem, 2014).

Legend:
[1] = tested on: Rattus norvegicus; assay: Antiinflammatory activity in albino rat assessed as inhibition of carrageenan-induced paw edema at 0.28 mmol/kg, po administered 30 mins before carrageenan challenge measured after 3 hrs relative to indomethacin; assay type: functional; settings: read-out: INH
Outline: (§1)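 Calculated from the 3 h % edema inhibition in carrageenan paw edema (male albino rats, oral dosing in 0.5% CMC 30 min before 1% carrageenan subplantar injection). Expressed as % of the inhibition given by the reference drug in the same assay.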

[2] = tested on: Rattus norvegicus; assay: Antiinflammatory activity in albino rat assessed as inhibition of carrageenan-induced paw edema at 0.28 mmol/kg, po administered 30 mins before carrageenan challenge measured after 2 hrs relative to control; assay type: functional
Outline: (§2)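 Male albino rats, n = 4 per group. Dosed orally as a suspension in 0.5% w/v CMC in water; controls received CMC alone. 0.1 mL of freshly prepared 1% carrageenan in saline was injected subplantar into the right hind paw 30 min after dosing, with saline in the left paw. Right paw thickness was read by Vernier caliper before and at 1–5 h. Result is % decrease in edema vs control, mean ± S.E.M.; one-way ANOVA.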

[3] = tested on: Rattus norvegicus; assay: Antiinflammatory activity in albino rat assessed as inhibition of carrageenan-induced paw edema at 0.28 mmol/kg, po administered 30 mins before carrageenan challenge measured after 3 hrs relative to celecoxib; assay type: functional; settings: read-out: INH; outline: as §1
[4] = tested on: Rattus norvegicus; assay: Antiinflammatory activity in albino rat assessed as inhibition of carrageenan-induced paw edema at 0.28 mmol/kg, po administered 30 mins before carrageenan challenge measured after 3 hrs relative to control; assay type: functional; outline: as §2
[5] = tested on: Rattus norvegicus; assay: Antiinflammatory activity in albino rat assessed as inhibition of carrageenan-induced paw edema at 0.28 mmol/kg, po administered 30 mins before carrageenan challenge measured after 4 hrs relative to control; assay type: functional; outline: as §2
[6] = tested on: Rattus norvegicus; assay: Antiinflammatory activity in albino rat assessed as inhibition of carrageenan-induced paw edema at 0.28 mmol/kg, po administered 30 mins before carrageenan challenge measured after 5 hrs relative to control; assay type: functional; outline: as §2
[7] = tested on: Rattus norvegicus; assay: Ulcerogenic effect in albino rat assessed as ulcer index at 0.28 mmol/kg, po; assay type: toxicity, organism-based; settings: in vivo
Outline: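 Rat gastric ulcers were graded by area: level I <1 mm², level II 1–3 mm², level III >3 mm². Ulcer index = 1×(level I count) + 2×(level II) + 3×(level III). Reported as mean ± S.E.M., n = 4.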

[8] = tested on: Rattus norvegicus; assay: Antiinflammatory activity in albino rat assessed as inhibition of carrageenan-induced paw edema at 0.28 mmol/kg, po administered 30 mins before carrageenan challenge measured after 1 hr relative to control; assay type: functional; outline: as §2
[9] = target: T1, Prostaglandin G/H synthase 1 (Ovis aries, UniProt P05979); assay: Inhibition of ovine COX1 assessed as prostaglandin F2alpha level
T1 sequence (P05979 whole entry): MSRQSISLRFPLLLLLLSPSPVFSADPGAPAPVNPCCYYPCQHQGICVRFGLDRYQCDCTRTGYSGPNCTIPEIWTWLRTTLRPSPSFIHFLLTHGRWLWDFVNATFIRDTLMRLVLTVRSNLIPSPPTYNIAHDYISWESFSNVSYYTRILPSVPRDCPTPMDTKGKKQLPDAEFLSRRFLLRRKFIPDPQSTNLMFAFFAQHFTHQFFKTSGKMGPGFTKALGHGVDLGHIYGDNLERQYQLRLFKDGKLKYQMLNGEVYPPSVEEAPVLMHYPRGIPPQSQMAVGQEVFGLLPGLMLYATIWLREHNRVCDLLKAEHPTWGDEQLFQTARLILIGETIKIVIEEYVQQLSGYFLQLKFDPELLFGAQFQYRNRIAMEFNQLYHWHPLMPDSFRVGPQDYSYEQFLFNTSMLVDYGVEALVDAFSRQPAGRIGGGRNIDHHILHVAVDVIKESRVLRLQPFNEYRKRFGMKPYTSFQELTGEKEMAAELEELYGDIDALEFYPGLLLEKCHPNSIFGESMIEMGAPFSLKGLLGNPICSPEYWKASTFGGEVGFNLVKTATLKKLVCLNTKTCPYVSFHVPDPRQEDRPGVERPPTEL

[10] = target: T2, Prostaglandin G/H synthase 2 (Homo sapiens, UniProt P35354); assay: Inhibition of human recombinant COX2 assessed as prostaglandin F2alpha level
T2 sequence (P35354 whole entry): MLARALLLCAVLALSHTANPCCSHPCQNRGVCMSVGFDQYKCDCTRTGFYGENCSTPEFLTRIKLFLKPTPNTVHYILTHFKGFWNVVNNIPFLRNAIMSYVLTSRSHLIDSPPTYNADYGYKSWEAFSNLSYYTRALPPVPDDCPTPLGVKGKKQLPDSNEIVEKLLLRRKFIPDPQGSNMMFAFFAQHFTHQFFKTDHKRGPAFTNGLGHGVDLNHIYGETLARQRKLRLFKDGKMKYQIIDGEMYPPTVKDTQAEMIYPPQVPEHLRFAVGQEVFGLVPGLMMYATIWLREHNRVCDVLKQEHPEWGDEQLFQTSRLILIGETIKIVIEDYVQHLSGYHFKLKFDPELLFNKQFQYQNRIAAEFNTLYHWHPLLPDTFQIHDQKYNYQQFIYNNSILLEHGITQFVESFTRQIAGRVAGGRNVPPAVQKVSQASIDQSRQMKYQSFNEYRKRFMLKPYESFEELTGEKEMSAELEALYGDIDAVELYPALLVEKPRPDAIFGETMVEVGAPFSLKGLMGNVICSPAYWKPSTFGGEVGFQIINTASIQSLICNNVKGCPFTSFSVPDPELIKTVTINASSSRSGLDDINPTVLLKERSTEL

[11] = Selectivity ratio IC50 for ovine COX1 to IC50 for human recombinant COX2

| IC50 [9] | IC50 [10] | Ratio IC50 [11] | Compound | paw edema inhibition relative to indomethacin at 280 µmol/kg [1] | inhibition in vivo at 280 µmol/kg [2] | paw edema inhibition relative to celecoxib at 280 µmol/kg [3] | inhibition in vivo at 280 µmol/kg [4] | inhibition in vivo at 280 µmol/kg [5] | inhibition in vivo at 280 µmol/kg [6] | UI [7] | inhibition in vivo at 280 µmol/kg [8] |
| --- | --- | --- | --- | --- | --- | --- | --- | --- | --- | --- | --- |
|  |  |  | COc1ccc(-n2nc(C(=O)Nc3ccccc3OC)nc2-c2cc(OC)c(OC)c(OC)c2)cc1 | 38% | 57% | 44% | 30% | 24% | 10% | 5 | 52% |
| > 100 µM | > 100 µM |  | COc1ccc(-n2nc(C(=O)Nc3ccc(Cl)cc3)nc2-c2cc(OC)c(OC)c(OC)c2)cc1 | 100% | 70% | 115% | 78% | 75% | 70% | 5 | 55% |
|  |  |  | COc1ccc(-n2nc(C(=O)Nc3ccc(C)cc3)nc2-c2cc(OC)c(OC)c(OC)c2)cc1 | 77% | 60% | 88% | 60% | 58% | 42% | 5.5 | 38% |
| 39.8 µM | 46.3 µM | 0.86 | COc1ccc(-n2nc(C(=O)NN)nc2-c2cc(OC)c(OC)c(OC)c2)cc1 | 73% | 47% | 84% | 57% | 54% | 56% | 2 | 36% |
|  |  |  | COc1ccc(-n2nc(C(=O)Nc3cccc(C(F)(F)F)c3)nc2-c2cc(OC)c(OC)c(OC)c2)cc1 | 83% | 55% | 96% | 65% | 56% | 50% | 5 | 48% |
| 45.9 µM | 68.2 µM | 0.67 | CNC(=O)c1nc(-c2cc(OC)c(OC)c(OC)c2)n(-c2ccc(OC)cc2)n1 | 95% | 74% | 109% | 74% | 65% | 50% | 7.5 | 56% |
| > 100 µM | > 100 µM |  | COc1ccc(-n2nc(C(=O)Nc3ccc(Br)cc3)nc2-c2cc(OC)c(OC)c(OC)c2)cc1 | 85% | 50% | 97% | 66% | 59% | 57% | 1.8 | 40% |
|  |  |  | Cc1ccc(-c2cc(C(F)(F)F)nn2-c2ccc(S(N)(=O)=O)cc2)cc1 [CELECOXIB] |  | 48% |  | 68% | 57% | 51% | 0.5 | 42% |
|  |  |  | COc1ccc(-n2nc(C(=O)Nc3ccc(C(=O)O)cc3)nc2-c2cc(OC)c(OC)c(OC)c2)cc1 | 95% | 57% | 109% | 74% | 69% | 60% | 12 | 50% |
|  |  |  | COc1ccc(-n2nc(C(N)=O)nc2-c2cc(OC)c(OC)c(OC)c2)cc1 | 92% | 59% | 106% | 72% | 71% | 64% | 9 | 40% |
|  |  |  | COc1ccc(-n2nc(C(=O)Nc3ccc(O)cc3)nc2-c2cc(OC)c(OC)c(OC)c2)cc1 | 64% | 35% | 74% | 50% | 37% | 27% | 1 | 36% |
| > 100 µM | > 100 µM |  | COc1ccc(-n2nc(C(=O)Nc3ccc(OC)c(OC)c3)nc2-c2cc(OC)c(OC)c(OC)c2)cc1 | 100% | 68% | 115% | 78% | 70% | 61% | 7 | 57% |
|  |  |  | COc1ccc(-n2nc(C(=O)Nc3ccccc3)nc2-c2cc(OC)c(OC)c(OC)c2)cc1 | 69% | 51% | 79% | 54% | 50% | 46% | 4 | 45% |
|  |  |  | COc1ccc(NC(=O)c2nc(-c3cc(OC)c(OC)c(OC)c3)n(-c3ccc(OC)cc3)n2)cc1 | 86% | 45% | 99% | 67% | 63% | 51% | 4.5 | 39% |
|  |  |  | CCNC(=O)c1nc(-c2cc(OC)c(OC)c(OC)c2)n(-c2ccc(OC)cc2)n1 | 88% | 68% | 101% | 69% | 58% | 52% | 9 | 60% |
